V-ATPase pHluor: regulators of yeast V-ATPase proton pumping, primary screen, pHLuorin cytosolic pH fluorescence. S. cerevisiae. response, % at 10 µM. 0.37% of 350,000 active. AID 504577, 2011; in the data active = response mostly above about 7.3%, no sharp cut-off; inactive = mostly below about 5.4%; also: actives read high
SR-BI DiI-HDL act: activators of SR-BI mediated DiI-HDL uptake, primary screen, ldlA[mSR-BI] CHO cells, DiI fluorescence; 3 h; 100 = double the neutral-control signal; activation, % at 12.5 µM; 0.096% of 320,000 active; AID 504775, 2011;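 active = mean replicate activation of at least 60% and every replicate at or above 60%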
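Material: SR-BI-overexpressing, LDLR-lacking CHO cells; schedule: compound exposure 3 h, 37 °C; reagent: DiI-labelled HDL at 10 µg/mL final; technique: bottom-read fluorescence, 550/595 nm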
CaV13 FRET inh: Disruptors of the CACNA1D IQ motif to Ca2+-dependent inactivation inhibitor domain association, primary screening, Förster resonance energy transfer in intact living … | HEK cells, CFP/YFP FRET ICDI-IQ, plate reader, 10 min; percent FRET-ratio fall versus neutral wells | 0.098% of 340,000 active | AID 743397 | inhibition, % at 12.3 µM;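 active = mean replicate inhibition of at least 30% and at least 1% of replicates passing that level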
SR-BI DiI inh: inhibitors of SR-BI mediated HDL lipid uptake, primary screen, ldlA[mSR-BI] cells, fluorescence, single point; AID 488896, 2010; ldlA[mSR-BI] CHO cells, DiI-HDL uptake fluorescence, 3 h; inhibition, % at 12.5 µM; 0.96% of 320,000 active; Scavenger receptor class B member 1 (Mus musculus), Q61009;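 active = mean replicate inhibition of at least 70% and a set share of replicates each scoring 70 or more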
Target sequence (Q61009 whole entry, looked up): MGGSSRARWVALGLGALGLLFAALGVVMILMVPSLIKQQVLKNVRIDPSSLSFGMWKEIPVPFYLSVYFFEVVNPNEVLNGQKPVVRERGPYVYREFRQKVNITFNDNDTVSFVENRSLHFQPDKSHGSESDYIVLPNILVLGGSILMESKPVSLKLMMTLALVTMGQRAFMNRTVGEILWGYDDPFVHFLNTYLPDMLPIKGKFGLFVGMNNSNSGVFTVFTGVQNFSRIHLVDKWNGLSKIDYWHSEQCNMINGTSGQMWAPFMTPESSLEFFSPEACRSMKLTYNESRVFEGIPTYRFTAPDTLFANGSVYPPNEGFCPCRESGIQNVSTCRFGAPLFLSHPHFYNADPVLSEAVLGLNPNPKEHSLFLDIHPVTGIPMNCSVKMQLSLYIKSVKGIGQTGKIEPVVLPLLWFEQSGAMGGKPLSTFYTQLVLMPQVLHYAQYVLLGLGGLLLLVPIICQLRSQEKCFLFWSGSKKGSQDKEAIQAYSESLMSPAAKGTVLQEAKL
Vif inh: HIV Vif self-association inhibitors, primary screen, imaging, HEK293T, single point; HEK293T cells, Vif self-association by quenched fluorescence, 24 h; AID 602346, 2012; 0.35% of 340,000 active; inhibition, % at 7.49 µM; in the data active = inhibition above about 50%, passing the limit was not always enough
NTR1 ag: agonists of human NTR1, primary screen, imaging, U2OS cells, beta-arrestin-GFP, high content | Neurotensin receptor type 1 (Homo sapiens), P30989 | NTR1-U2OS beta-arrestin-GFP spot imaging, agonist mode | activation, % at 20 µM | 0.17% of 330,000 active | AID 493036, 2011;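 active = activation at or above 40% of the spot to cytoplasm intensity ratio, with at least 20 cells analyzed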
Large screens that a line does not name were inactive. An excerpt weighted towards active compounds, which were near 1.7% of everything screened.

O=C(O)/C=C/c1ccc([N+](=O)[O-])o1	none
COc1ccccc1Nc1ncc(C(=O)Nc2ccc(OC)c(OC)c2)c2ccccc12	SR-BI DiI inh 82.8, Vif inh inconclusive
COCCCn1c(=NC(C)=O)c(C#N)cc2c(=O)n3cccc(C)c3nc21	none (no result: SR-BI DiI-HDL act, SR-BI DiI inh)
NC(=S)N/N=C1\CCOc2ccc(Cl)cc21	SR-BI DiI inh 73
O=C(N/N=C/c1cc(Cl)ccc1O)c1ccncc1	SR-BI DiI inh 115
COc1ccc(CCNC(=O)C2CCC(C(C)(C)C)CC2)cc1OC (stereo not given)	none
CCOC(=O)c1sc(NCc2ccco2)c(-c2nc3ccccc3s2)c1N	SR-BI DiI inh 87.7
O=C(Nc1cnccn1)Nc1ccccc1Cl	Vif inh 51
Oc1ccccc1/C=N/NC(=S)NC1CC2CCC1C2 (stereo not given)	SR-BI DiI inh 76.1
COc1cc(NC(=O)c2ccc3c(c2)OCCO3)ccc1NC(=O)c1ccccc1Cl	SR-BI DiI inh 88.5 (no result: CaV13 FRET inh)
Cc1ccccc1CN1CCN(C(=O)[C@H]2O[C@@H](n3cnc4c(N)ncnc43)[C@H](O)[C@@H]2O)CC1	none (no result: V-ATPase pHluor, SR-BI DiI-HDL act, SR-BI DiI inh, NTR1 ag)
COC(=O)c1ccc(NC(=O)c2cc(-c3ccncc3)nc3ccccc23)cc1	none
O=C(Nc1ccc2c(c1)COC2=O)c1ccc(Cl)c(Cl)c1	SR-BI DiI inh 72 (no result: CaV13 FRET inh)
Cc1cccc(CCN=c2c([N+](=O)[O-])nn(-c3ccccc3)n2O)c1	none
O=C1Nc2ccccc2C1C(C[N+](=O)[O-])c1ccccn1 (stereo not given)	none (no result: SR-BI DiI-HDL act, SR-BI DiI inh)
CCn1c(=O)c([N+](=O)[O-])c(NCCc2ccccc2)c2ccccc21	V-ATPase pHluor 8.5 (no result: CaV13 FRET inh)
COc1cccc(NC(=O)CS(=O)(=O)Cc2nc(-c3ccc(C)cc3)oc2C)c1	none
Cc1ccc(C(=O)N/N=C/c2cccc(OC(=O)/C=C/c3ccco3)c2)cn1	none
COc1ccc(OC)c2sc(NC(=O)c3ccc(Cl)s3)nc12	SR-BI DiI inh 87
COc1cc(CC(NC(C)=O)C(=O)NC2CCN(C(=O)Nc3ccccc3Cl)CC2)cc(OC)c1 (stereo not given)	none
COc1ccc(NC(=O)c2ccccc2OCc2ccc(F)cc2)c(OC)c1	SR-BI DiI inh 94
O=C(COC(=O)c1cnccn1)c1cccc([N+](=O)[O-])c1	none
Cc1c(C)c2ccc(OCC(=O)N3CCN(C(=O)C4COc5ccccc5O4)CC3)cc2oc1=O (stereo not given)	SR-BI DiI inh 88
O=C(Nc1cccc(Cl)c1)Nc1nc(-c2ccccc2)cs1	SR-BI DiI inh 75.9
COc1ccc(OC)c(NC(=O)CC2C(=O)NCCN2C(=O)c2ccccc2)c1 (stereo not given)	none (no result: SR-BI DiI-HDL act, SR-BI DiI inh)
CCOC(=O)C1C(=O)NC(N2CCN(Cc3ccccc3)CC2)=NC1c1ccco1 (stereo not given)	none
CCOc1ccc(C(=O)c2cc3ccc(O)cc3oc2=O)cc1	CaV13 FRET inh 90
COc1ccc2nc(SCC(=O)NC3CCCC3)c(C)cc2c1	none
Oc1ccc2ccccc2c1C1Nc2cccc3cccc(c23)N1	none
CCCCNC(=S)NNC(=O)c1cc(C2CC2)nc2ccccc12	none
CC[C@@H]1Cc2[nH][nH]c(=O)c2[C@H](CC(C)C)O1	none (no result: V-ATPase pHluor, SR-BI DiI-HDL act, SR-BI DiI inh, Vif inh, NTR1 ag)
CCCc1cc(=O)oc2cc(OCC(=O)N3CCN(C(=O)C4COc5ccccc5O4)CC3)ccc12 (stereo not given)	SR-BI DiI inh 87
CC(=O)c1ccc(C(=O)N2CCC(CO)(Cc3cccc(C(F)(F)F)c3)CC2)cc1	none
CCC(CC)C(=O)NCCc1ccc(S(N)(=O)=O)cc1	Vif inh 68
CC(C)CCn1c(CN2CC(C)OC(C)C2)nc2c1c(=O)n(C)c(=O)n2C (stereo not given)	CaV13 FRET inh 37.2 (no result: Vif inh)
CCOC(=O)C(=O)/C(=C\N(C)C)c1onc(-c2c(F)cccc2Cl)c1C(=O)OC	none (no result: Vif inh)
O=c1[nH]c(-c2ccccc2)cn1C1CCN(Cc2ccc(-c3nc4ccc(Br)cc4nc3-c3ccccc3)cc2)CC1	none (no result: V-ATPase pHluor, SR-BI DiI-HDL act, SR-BI DiI inh, Vif inh, NTR1 ag)
COc1cccc(N2CCN(S(=O)(=O)c3cc4c(cc3C)N(C)CCO4)CC2)c1	Vif inh 76.2
COc1cc(S(=O)(=O)NCc2ccncc2)c(OC)cc1C	Vif inh 51.0
Cc1ccc2c(c1)C1(C(=O)N2)N2CCCC2C(C(=O)c2ccc3ccccc3c2)C12C(=O)Nc1ccccc12 (stereo not given)	none (no result: NTR1 ag)
COc1cc2c(cc1NC(=O)c1cc(-c3ccncc3)nc3ccccc13)oc1ccccc12	SR-BI DiI inh 83
COc1ccc(-c2cc(C(=O)Nc3ccc(O)cc3)c3ccccc3n2)cc1OC	SR-BI DiI inh 81.2
CCN(CC)C(=O)C1CCCN(c2ccc([N+](=O)[O-])cc2/C=N/NC(=O)c2cccc([N+](=O)[O-])c2)C1 (stereo not given)	SR-BI DiI inh 89.9 (no result: CaV13 FRET inh)
CCOc1cc(Br)cc(/C=N/NC(=O)c2cccnc2)c1O	SR-BI DiI inh 80
CCOc1cc(NC(=O)c2ccco2)c(OCC)cc1NC(=O)c1cc(OC)c(OC)c(OC)c1	Vif inh inconclusive
O=C(CCn1c(=S)[nH]c2ccccc2c1=O)Nc1cccc(Cl)c1	none
CCOC(=O)c1c(NC(=O)C2=C(C)NC(=S)NC2c2ccc(F)cc2)sc(C)c1C (stereo not given)	SR-BI DiI inh 71
O=C(COC(=O)COc1ccc(Cl)cc1Br)NC1CCCCCC1	Vif inh 59.3 (no result: SR-BI DiI-HDL act)
CCN(CC)CC(C)CNC(=O)CC(C(=O)N1CCc2ccccc21)n1ccnc1 (stereo not given)	Vif inh 123
O=C(CSc1c2c(nc3cc(Cl)ccc13)CCCC2)NCc1ccco1	none (no result: SR-BI DiI-HDL act)
C=CCOc1c(Br)cc(CNn2c(C)n[nH]c2=S)cc1OC	none
CCOc1ccc(C2CC(c3c(O)c4ccccc4oc3=O)=NN2c2ccccc2)cc1OC (stereo not given)	CaV13 FRET inh 165 (no result: SR-BI DiI-HDL act, SR-BI DiI inh)
O=[N+]([O-])c1ccc(/C=N/N=C/c2ccc([N+](=O)[O-])o2)o1	Vif inh 53 (no result: NTR1 ag)
CC1=Nc2ccccc2/C1=C/c1nc(-c2ccc(C)s2)oc1O	SR-BI DiI inh 103
O=C(Nc1ccc2ncccc2c1)c1ccccc1Br	SR-BI DiI-HDL act 214 (no result: CaV13 FRET inh)
O=C(O)CCC1(c2ccccc2)NC(=O)NC1=O (stereo not given)	none (no result: SR-BI DiI-HDL act, SR-BI DiI inh)
COc1ccc(Nc2cc(C(=O)NC3CCCC3)c3ccccc3n2)c(OC)c1	SR-BI DiI inh 88
CCOC(=O)c1ccc(NC(=S)Nc2ccccc2)cc1	none
Cc1ccc2nc(NCC(=O)O)nc(-c3ccccc3)c2c1	none
COc1ccc(C(=O)n2nc(C)cc2Nc2ccccc2)cc1	SR-BI DiI inh 77 (no result: CaV13 FRET inh)
CCOC(=O)C1=C(C)NC(=S)NC1c1ccc(OCC(=O)N2CCCCCC2)c(OC)c1 (stereo not given)	SR-BI DiI inh inconclusive
CCCN(CCC)CCNC(=O)C1CCN(Cc2nc(-c3ccc(Cl)cc3)oc2C)CC1	none
